# According to ChEMBL document CHEMBL1151458, “Comparative analysis of the bactericidal activities of amphibian peptide analogues against multidrug-resistant nosocomial bacterial strains” (2008):
# Activity calls are given as the source filed them. No cut-off for these calls is given here.
# Assays:
# Enterococcus faecium [1] = assay: Bactericidal activity against Enterococcus faecium isolate 5 with AMP-AMC-CIP-CLI-ERY-GEN-KAN-LVX-SXT-TEC-VAN resistance phenotype assessed as concentration required for >= 3 log10 CFU/ml reduction in viable bacteria in sodium phosphate buffer at pH 7.4 after 1.5 hrs by liquid microdilution assay; format: functional
# Outline: (§1)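 Clinical multidrug-resistant isolates grown to mid-log in tryptone soy broth and stored frozen. Exponential cells resuspended in 10 mM sodium phosphate buffer, pH 7.4, at 1 × 10^7 CFU/ml; 10 μl incubated with graded peptide concentrations in 100 μl at 37°C for 1.5 h. Plated on tryptone soy agar, CFU read after 24 h at 37°C. Peptide stocks in 20% ethanol.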
# Pseudomonas aeruginosa [2] = assay: Antimicrobial activity against Pseudomonas aeruginosa isolate 1 with AMP-CFZ-CIP-CTX-CXM-GEN-LVX-SXT-TET resistance phenotype at twofold bactericidal concentration after 10 to 30 mins by time kill assay; format: functional, organism-based
# Outline: (§2)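 Time-kill in 10 mM sodium phosphate buffer, pH 7.4: 1 × 10^7 CFU/ml mid-log clinical isolate (10 μl) exposed at 37°C to peptide at the 1.5-h bactericidal concentration or twofold that, in 100 μl. Samples taken from 2 min onward, plated on tryptone soy agar, CFU counted after 24 h at 37°C. Killing taken as ≥3 log10 CFU/ml drop.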
# [3] = system: Stenotrophomonas maltophilia; assay: Bactericidal activity against Stenotrophomonas maltophilia isolate 2 with AMK-CIP-CTX-IPM-MEM-SAM-TZP resistance phenotype assessed as concentration required for >= 3 log10 CFU/ml reduction in viable bacteria in 20% heat-inactivated human serum after 1.5 hrs by liquid microdilution assay; format: functional
# Outline: (§3)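 The buffer microdilution kill assay (1 × 10^7 CFU/ml mid-log cells, 10 μl in 100 μl, 37°C, 1.5 h, CFU on tryptone soy agar after 24 h) with serum added to 20% or 40% final. Serum was pooled from five healthy donors, clotted at room temperature, spun at 300 × g and heat-inactivated at 56°C for 30 min.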
# Staphylococcus aureus [4] = assay: Antimicrobial activity against Staphylococcus aureus isolate 1 with AMC-AMP-CIP-ERY-GEN-OXA-RIF resistance phenotype at bactericidal concentration within 30 mins; format: functional, organism-based; outline: as §2
# Pseudomonas aeruginosa [5] = assay: Bactericidal activity against Pseudomonas aeruginosa isolate 3 with AMP-CFZ-CTX-CIP-GEN-IPM-LVX-SXT-TET-TOB resistance phenotype assessed as concentration required for >= 3 log10 CFU/ml reduction in viable bacteria in sodium phosphate buffer at pH 7.4 after 1.5 hrs by liquid microdilution assay; format: functional; outline: as §1
# Acinetobacter baumannii [6] = assay: Bactericidal activity against Acinetobacter baumannii isolate 2 with AMP-CFZ-CIP-LVX-PIP-SXT resistance phenotype assessed as concentration required for >= 3 log10 CFU/ml reduction in viable bacteria in sodium phosphate buffer at pH 7.4 after 1.5 hrs by liquid microdilution assay; format: functional; outline: as §1
# Enterococcus faecium [7] = assay: Antimicrobial activity against Enterococcus faecium isolate 3 with AMP-CIP-CTX-ERY-GEN-LVX-SXT-TEC-VAN resistance phenotype at bactericidal concentration within 30 mins; format: functional, organism-based; outline: as §2
# Acinetobacter baumannii [8] = assay: Bactericidal activity against Acinetobacter baumannii isolate 3 with AMP-AMC-CFZ-CIP-IPM-SXT-TET-TOB resistance phenotype assessed as concentration required for >= 3 log10 CFU/ml reduction in viable bacteria in 40% heat-inactivated human serum after 1.5 hrs by liquid microdilution assay; format: functional; outline: as §3
# Enterococcus faecium [9] = assay: Antimicrobial activity against Enterococcus faecium isolate 3 with AMP-CIP-CTX-ERY-GEN-LVX-SXT-TEC-VAN resistance phenotype at twofold the bactericidal concentration within 30 mins; format: functional, organism-based; outline: as §2
# Staphylococcus aureus [10] = assay: Bactericidal activity against Staphylococcus aureus isolate 1 with AMC-AMP-CIP-ERY-GEN-OXA-RIF resistance phenotype assessed as concentration required for >= 3 log10 CFU/ml reduction in viable bacteria in 20% heat-inactivated human serum after 1.5 hrs by liquid microdilution assay; format: functional; outline: as §3
# Enterococcus faecium [11] = assay: Bactericidal activity against Enterococcus faecium isolate 3 with AMP-CIP-CTX-ERY-GEN-LVX-SXT-TEC-VAN resistance phenotype assessed as concentration required for >= 3 log10 CFU/ml reduction in viable bacteria in sodium phosphate buffer at pH 7.4 after 1.5 hrs by liquid microdilution assay; format: functional; outline: as §1
substance,measurement,setting,value
H-GIFSKLAGKKLKNLLISG-NH2,Activity,Enterococcus faecium [1],2 µM
same,Activity,Pseudomonas aeruginosa [2],Active
same,Activity,[3],8 µM
same,Activity,Staphylococcus aureus [4],inactive
same,Activity,Pseudomonas aeruginosa [5],0.5 µM
same,Activity,Acinetobacter baumannii [6],0.5 µM
same,Activity,Enterococcus faecium [7],inactive
same,Activity,Acinetobacter baumannii [8],32 µM
same,Activity,Enterococcus faecium [9],inactive
same,Activity,Staphylococcus aureus [10],64 µM
same,Activity,Enterococcus faecium [11],2 µM
